Assay outcomes as filed in PubChem BioAssay.
sPLA2-III inh = Blocks human group III sPLA2 activity | Q9NZ20 | QFRET BODIPY PC-A2 liposome hydrolysis, fluorescence | inhibition, % at 12.2 µM | 370,000 compounds, 0.56% hits;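 active means inhibition above mean plus 3 SD of compounds lying within the high and low control bounds, cut at about 19% in these data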
PLCg1 inh = PLC-gamma1 (human) inhibition, primary screen; AID 720700; purified PLC-gamma1, fluorogenic substrate, fluorescence; inhibition, % at 12.2 µM; 370,000 compounds, 0.84% hits
Target sequence (P19174 whole entry, looked up): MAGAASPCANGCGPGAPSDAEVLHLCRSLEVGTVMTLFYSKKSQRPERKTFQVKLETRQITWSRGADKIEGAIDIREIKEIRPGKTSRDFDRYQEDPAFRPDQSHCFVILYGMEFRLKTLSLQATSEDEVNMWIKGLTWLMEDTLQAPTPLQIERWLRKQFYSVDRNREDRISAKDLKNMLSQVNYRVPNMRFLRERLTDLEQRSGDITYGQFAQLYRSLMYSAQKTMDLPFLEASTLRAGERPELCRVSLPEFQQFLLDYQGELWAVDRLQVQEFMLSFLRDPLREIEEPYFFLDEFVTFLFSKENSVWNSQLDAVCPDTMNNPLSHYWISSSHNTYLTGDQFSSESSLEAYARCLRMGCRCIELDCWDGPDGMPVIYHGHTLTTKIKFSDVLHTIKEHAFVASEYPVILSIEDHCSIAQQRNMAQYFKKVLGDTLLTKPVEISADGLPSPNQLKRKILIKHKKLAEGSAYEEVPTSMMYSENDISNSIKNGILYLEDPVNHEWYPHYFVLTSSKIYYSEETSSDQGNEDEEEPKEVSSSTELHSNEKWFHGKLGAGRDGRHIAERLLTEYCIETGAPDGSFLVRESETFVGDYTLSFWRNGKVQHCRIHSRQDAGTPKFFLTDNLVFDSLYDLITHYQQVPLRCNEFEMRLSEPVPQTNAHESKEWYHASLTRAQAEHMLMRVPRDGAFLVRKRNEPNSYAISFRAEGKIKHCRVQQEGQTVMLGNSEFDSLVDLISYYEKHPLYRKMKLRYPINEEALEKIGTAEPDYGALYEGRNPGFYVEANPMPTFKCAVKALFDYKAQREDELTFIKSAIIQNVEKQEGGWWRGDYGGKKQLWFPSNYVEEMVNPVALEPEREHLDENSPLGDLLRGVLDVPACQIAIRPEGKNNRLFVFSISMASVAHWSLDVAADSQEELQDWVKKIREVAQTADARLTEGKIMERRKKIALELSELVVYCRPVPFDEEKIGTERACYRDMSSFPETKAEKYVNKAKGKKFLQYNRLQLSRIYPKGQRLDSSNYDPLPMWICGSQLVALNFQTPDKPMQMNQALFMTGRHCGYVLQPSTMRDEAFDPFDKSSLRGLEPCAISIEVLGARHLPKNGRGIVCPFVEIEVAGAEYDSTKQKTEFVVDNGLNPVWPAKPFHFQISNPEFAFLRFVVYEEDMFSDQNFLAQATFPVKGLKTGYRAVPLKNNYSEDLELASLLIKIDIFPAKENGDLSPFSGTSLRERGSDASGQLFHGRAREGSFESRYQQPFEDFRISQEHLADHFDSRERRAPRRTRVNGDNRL
PLCb3 inh = blocks human PLC-beta3 enzyme activity; 370,000 compounds, 0.18% hits; inhibition, % at 12.2 µM; Purified PLC-beta3, fluorogenic substrate, fluorescence; in the data active means inhibition above about 11%
DAGLB inh = blocks human DAGLB lipase activity; Q8NCG7; inhibition, % at 5.17 µM; 340,000 compounds, 0.059% hits; HEK293T DAGLB membrane lysate, EnzChek fluorogenic substrate; in the data active means inhibition above about 34%
TbMetRS inhib = blocks T. brucei methionyl-tRNA synthetase activity | AID 624268 | 360,000 compounds, 0.4% hits | purified T. brucei MetRS, ATP depletion, Kinase-Glo luminescence | inhibition, % at 11.9 µM;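 active means inhibition above a per-plate cutoff of the control wells' mean inhibition plus 3 SD, cut at about 5.5% in these data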
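Measured by: Kinase-Glo luciferase luminescence reporting remaining unconsumed ATP. Material: purified T. brucei MetRS enzyme. Doses: 11.9 µM compound single dose, 0.9% DMSO. Medium: HEPES buffer containing pyrophosphatase, BSA, spermine, DTT. Times: 15 min preincubation, 2 h reaction, all 25 °C. Reagent: methionine, ATP and bulk E. coli tRNA.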
PLCgamma1 ctr = inhibits human PLC-gamma1 in PLC-beta3 counter-screen | shares compounds with PLCg1 inh | purified PLC-gamma1, fluorogenic substrate, fluorescence | 3,300 compounds, 3.1% hits | inhibition, % at 12.3 µM
PLCbeta3 conf = human PLC-beta3 inhibition, confirmation | shares compounds with PLCg1 inh | purified PLC-beta3, fluorogenic substrate fluorescence | inhibition, % at 12.3 µM | 3,300 compounds, 1% hits | AID 743261; in the data active means inhibition above about 11%
Numbers stand for hits; - = inactive; . = not tested or not shown. Most compounds without a hit are left out; they make up all but 1.9% or so of the library. Unless noted, no stated cut-off is given here; in the data, active means inhibition above about 9.5%; inactive means the rest.

SMILES | sPLA2-III inh | PLCg1 inh | PLCb3 inh | DAGLB inh | TbMetRS inhib | PLCgamma1 ctr | PLCbeta3 conf
CCCC(O)(c1ccc(Cl)cc1)C(CN1CCOCC1)c1ccccc1 (stereo not given) | - | 10.7 | - | - | - | - | -
CC(=O)CC[C@H]1CC[C@]2(CCCN(C(=O)C3CCCCC3)C2)O1 | - | - | - | . | . | . | .
COC[C@@H](O)[C@H]1OCc2cccc(OC)c2[C@@H]1/C=C/c1ccccc1 | - | - | - | . | . | . | .
CCC(=O)Nc1cccc2ccccc12 | - | 10.6 | - | - | - | - | -
COC(=O)N/N=C/c1cc(Br)ccc1O | - | - | - | - | - | . | .
Cc1c(NC(=O)C2CCCN2S(=O)(=O)c2ccccc2)c(=O)n(-c2ccccc2)n1C (stereo not given) | - | - | 13.5 | - | - | - | -
O=S1(=O)CCSC[C@@H](CN2CCN(c3ccccc3)CC2)N1 | - | - | - | . | . | . | .
CC1(C)CC(=O)C=C(c2ccccc2-c2ccc3c(c2)OCO3)C1=O | - | - | - | . | . | . | .
O=C(c1cccc(C(F)(F)F)c1)N1CCOC12CCN(c1ncc(C(F)(F)F)cc1Cl)CC2 | - | 11 | - | - | - | - | -
N#CCCSCc1ccc(OCC(=O)O)cc1 | - | 9.9 | - | - | - | - | -
COC(=O)C1CCN(C(=O)CSc2nc3nc(C)cc(C)n3n2)CC1 | - | - | - | - | - | . | .
Cc1ccc(S(=O)(=O)NC(=O)Nc2ccc(N(C)C)cc2)cc1 | - | - | - | - | - | . | .
Cn1cnnc1Sc1ccc(C(=O)NCCC23CC4CC(CC(C4)C2)C3)cc1[N+](=O)[O-] | - | 9.5 | - | - | - | - | -
Cc1cccc(CN2CCN(CC(=O)NCc3ccc(F)cc3)C2=O)c1 | - | 11.1 | - | - | - | - | -
COc1ccc(-n2c(SCC(=O)Nc3ccc(Oc4ccccc4)cc3)nnc2-c2ccco2)cc1 | - | - | - | . | . | . | .
O=C(/C=C/c1ccc(O)c(O)c1)c1ccc(S(=O)(=O)N2CCCCCC2)cc1 | - | 11 | - | - | - | - | -
CN(CC(=O)Nc1ccccc1Cl)C(=O)CCSc1ccc(F)cc1 | - | - | - | - | - | . | .
Cc1nc([N+](=O)[O-])c(Br)n1CC(=O)c1ccc(Cl)cc1 | - | 9.7 | - | - | - | - | -
Nc1ccc(-c2nc3ccc(N)cc3o2)cc1 | - | - | - | - | - | . | .
O=C(NC(=S)Nc1ccc(S(=O)(=O)Nc2nccs2)cc1)c1ccc(F)c(F)c1 | - | 14 | - | - | - | - | -
COc1ccc(C2=NOC(Cn3nc(-c4ccccc4)cc3C(=O)NCc3cccc(Br)c3)C2)cc1 (stereo not given) | - | - | 15.6 | - | - | - | -
CCc1c(O)nc(SCC(=O)Nc2ccccc2)n(-c2ccccc2)c1=O | - | - | - | - | - | . | .
CCOC(=O)c1sc(N)c(C#N)c1CSc1nc2ccc(OCC)cc2[nH]1 | - | 12.8 | - | - | - | - | -
CN1OC[C@@H]2CN[C@H](c3ccc(N4CCCCC4)cc3)C[C@@H]21 | - | - | - | . | . | . | .
O=C(O)CCC(=O)OCC1CCCCC1 | - | 9.8 | - | - | - | - | -
SMILES | sPLA2-III inh | PLCg1 inh | PLCb3 inh | DAGLB inh | TbMetRS inhib | PLCgamma1 ctr | PLCbeta3 conf
Cc1nc(SCC(=O)N2CCOCC2)c2c(=O)n(C)c(=O)n(CC(C)C)c2n1 | - | - | - | - | - | . | .
CN1C(=O)[C@@]2(C3=C(CCCC3=O)OC3=C2C(=O)CC(C)(C)C3)c2ccccc21 | - | - | - | . | . | . | .
COc1ccc(OC)c(S(=O)(=O)CC(=O)c2cc3ccccc3oc2=O)c1 | - | - | - | . | . | . | .
CC(C)Oc1ccc(CC2CC(=O)NC2=O)cc1 (stereo not given) | - | - | - | - | - | . | .
O=[N+]([O-])c1ccc(C(O)C(CO)NC(=S)Nc2ccccc2)cc1 (stereo not given) | - | 9.8 | - | - | - | - | -
O=C(NCc1ccc(C(=O)N2CCCC2)cc1)c1cccc(Br)c1 | - | - | - | . | . | . | .
COc1ccc([C@@]23CCN=C2c2[nH]c4ccccc4c2CCN3)c(N)c1 | - | - | - | . | . | . | .
COc1ccc(C(=O)N2CCC(O)(c3ccc(F)cc3)CC2)cc1OC | - | 10 | - | - | - | - | -
CCCOc1ccc(C(=O)Nc2ccc(N(C)C)cc2)cc1 | - | - | - | - | - | . | .
Cn1cc(S(=O)(=O)CC(=O)N2CCc3ccccc32)c2ccccc21 | - | 18 | 16 | - | - | 13 | 15
O=C(N/C=N/O)C1=NOC(CNc2ncc(C(F)(F)F)cc2Cl)C1 (stereo not given) | - | 10.0 | - | - | - | - | -
O=C(Nc1cccc(S(=O)(=O)C(F)F)c1)c1ccc(S(=O)(=O)N2CCOCC2)cc1 | - | - | 13 | - | - | - | -
O=C(CCSc1ccccc1)Nc1nccs1 | - | - | - | - | - | . | .
COc1cc(OC)cc(C(=O)NC2CCN(Cc3nnnn3Cc3cccs3)CC2)c1 | - | 12 | - | - | - | - | -
CCOC(=O)c1c(C)nc(C)c(C(=O)OCC)c1-c1ccccc1 | . | . | . | - | - | . | .
N#CCC[C@@H]1CC[C@]2(CCCN(C(=O)c3ccno3)C2)O1 | - | - | - | . | . | . | .
COc1cccc(NC(=O)Nc2nc3ncccn3c2-c2ccc(C)cc2)c1 | - | - | - | . | . | . | .
CC1(C(=O)NC2CCCCCCC2)CCC(=O)N1Cc1ccco1 (stereo not given) | - | 9.8 | - | - | - | - | -
COc1ccc(CNCC(O)(c2ccccc2)c2ccccc2)cc1 | - | 19 | - | - | - | - | -
CC(=O)N1N=C(c2ccc3ccccc3c2)OC1(C)C | - | - | - | - | - | . | .
CC(C)CN1C(=O)[C@@]2(CC(=O)N(C)C2c2ccccc2)c2cc(-n3cc(C(C)(C)O)nn3)ccc21 (stereo not given in full) | - | - | - | . | . | . | .
CC(C)(C)Nc1scc(-c2ccccc2)[n+]1-c1ccccc1 | - | 9.7 | - | - | - | - | -
O=S1(=O)c2ccc(Br)cc2OC[C@H](c2ccccc2)N1Cc1ccccc1 | - | - | - | . | . | . | .
O=C(CCC(=O)Nc1ccc(Br)cc1)N/N=C/c1ccccc1O | - | - | - | - | - | . | .
O=C(CC1CCCC1)Nc1cc(S(=O)(=O)N2CCOCC2)ccc1O | - | - | - | - | - | . | .
NS(=O)(=O)c1ccc(CCNC(=O)C2CCCCN2S(=O)(=O)c2ccccc2)cc1 (stereo not given) | - | 12.8 | - | - | - | - | -
CSc1cccc(NC(=S)N(CCCN2CCCC2)Cc2cccs2)c1 | - | 12.6 | - | - | - | - | -
